In ChEMBL document CHEMBL4406900, “Synthesis and antidepressant-like activity of novel alkoxy-piperidine derivatives targeting SSRI/5-HT1A/5-HT7” (Bioorg Med Chem Lett, 2019):

Key:
[1] = molecular target: T1, 5-hydroxytryptamine receptor 1A (Homo sapiens) (UniProt P08908); assay: Displacement of [3H]-8-OH-DPAT from 5HT1A receptor (unknown origin) expressed in HEK293 cells membranes at 1 uM incubated for 60 mins by scintillation counting method relative to control; type: cell membranes
T1 sequence (whole entry): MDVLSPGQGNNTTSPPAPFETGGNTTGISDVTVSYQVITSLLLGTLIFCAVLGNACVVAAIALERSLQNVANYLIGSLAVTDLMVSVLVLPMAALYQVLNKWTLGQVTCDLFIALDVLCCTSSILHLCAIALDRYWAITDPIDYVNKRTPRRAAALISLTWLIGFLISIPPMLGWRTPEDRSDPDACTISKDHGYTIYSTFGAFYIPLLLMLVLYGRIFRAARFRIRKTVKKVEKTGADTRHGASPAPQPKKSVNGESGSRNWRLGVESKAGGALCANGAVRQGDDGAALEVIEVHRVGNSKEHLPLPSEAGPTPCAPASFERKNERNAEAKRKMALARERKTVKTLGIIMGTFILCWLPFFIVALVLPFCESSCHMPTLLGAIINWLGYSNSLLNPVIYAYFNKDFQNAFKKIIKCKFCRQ

[2] = molecular target: T2, 5-hydroxytryptamine receptor 7 (Homo sapiens, UniProt P34969); assay: Displacement of [3H]-LSD from 5HT7 receptor (unknown origin) expressed in CHO cell membranes at 1 uM incubated for 120 mins by scintillation counting method relative to control
Method in brief: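 Single-concentration radioligand displacement on receptor-expressing cell membrane homogenates: [3H]-8-OH-DPAT with HEK-293 membranes for 5-HT1A, [3H]-LSD with CHO membranes for 5-HT7. Values are given as inhibition ratio (%).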

[3] = molecular target: Sodium-dependent serotonin transporter (Rattus norvegicus) (UniProt P31652); assay: Inhibition of rat synaptosomes 5HT transporter assessed as reduction in [3H]serotonin reuptake at 1 uM incubated for 15 mins by scintillation counting method relative to control; type: subcellular
Method in brief: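 Rat brain synaptosomes; inhibition of [3H]-5-HT incorporation through the serotonin uptake transporter at a single concentration, expressed as inhibition ratio (%).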

[4] = molecular target: T3, 5-hydroxytryptamine receptor 1A (Homo sapiens, UniProt P08908); assay: Displacement of [3H]-8-OH-DPAT from 5HT1A receptor (unknown origin) expressed in HEK293 cells membranes incubated for 60 mins by scintillation counting method; type: cell membranes
T3 sequence (P08908 whole entry): T1 sequence (whole entry)

[5] = molecular target: T2, 5-hydroxytryptamine receptor 7; assay: Displacement of [3H]-LSD from 5HT7 receptor (unknown origin) expressed in CHO cell membranes incubated for 120 mins by scintillation counting method
Method in brief: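 For 5-HT7, [3H]-LSD displacement binding was run on CHO cell membrane homogenates. Ki came from 8 concentrations, each tested in duplicate.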

[6] = molecular target: Sodium-dependent serotonin transporter (Rattus norvegicus, UniProt P31652); assay: Inhibition of rat synaptosomes 5HT transporter assessed as reduction in [3H]serotonin reuptake incubated for 15 mins by scintillation counting method; type: subcellular
Method in brief: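 Serotonin uptake transporter assay: inhibition of [3H]-5-HT incorporation into rat brain synaptosomes. IC50 was derived from 8 concentrations, each in duplicate.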

[7] = Half life in rat liver microsomes at 1 uM in presence of NADPH generating system measured for 10 to 90 mins by LC-MS/MS analysis; type: ADME, Microsome
Method in brief: (§1)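 Metabolic stability in rat or human liver microsomes, reported as t1/2 (min) and intrinsic clearance CL (µL/min/mg).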

[8] = Clearance in rat liver microsomes at 1 uM in presence of NADPH generating system measured for 10 to 90 mins by LC-MS/MS analysis; type: ADME, Microsome; details: read-out: CLH; method in brief: as §1
[9] = Half life in human liver microsomes at 1 uM in presence of NADPH generating system measured for 10 to 90 mins by LC-MS/MS analysis; type: ADME, Microsome; method in brief: as §1
[10] = Clearance in human liver microsomes at 1 uM in presence of NADPH generating system measured for 10 to 90 mins by LC-MS/MS analysis; type: ADME, Microsome; details: read-out: CLH; method in brief: as §1
Mus musculus [11] = assay: Antidepressant activity in mouse assessed as decrease in immobility time at 10 mg/kg, po administrated for daily for 7 days measured 1 hr post last dose by forced swim test relative to control; type: functional; set-up: scale not given: the % may be the effect or the level left
Method in brief: (§2)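 Male mice, repeated oral dosing at 10, 20 or 40 mg/kg/day for 7 days. Immobility time was scored in the forced swim test. n = 10 per group, mean ± SEM, compared with a vehicle group (*P < 0.05, **P < 0.01).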

Mus musculus [12] = assay: Antidepressant activity in mouse assessed as decrease in immobility time at 20 mg/kg, po administrated for daily for 7 days measured 1 hr post last dose by forced swim test relative to control; type: functional; set-up: scale not given: the % may be the effect or the level left; method in brief: as §2
Mus musculus [13] = assay: Antidepressant activity in mouse assessed as decrease in immobility time at 40 mg/kg, po administrated for daily for 7 days measured 1 hr post last dose by forced swim test relative to control; type: functional; set-up: scale not given: the % may be the effect or the level left; method in brief: as §2
Mus musculus [14] = assay: Antidepressant activity in mouse assessed as decrease in immobility time at 10 mg/kg, po administrated for daily for 7 days measured 1 hr post last dose by tail suspension test relative to control; type: functional; set-up: scale not given: the % may be the effect or the level left
Method in brief: (§3)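 Tail suspension test in male mice after 7 days of repeated PO dosing at 10, 20 or 40 mg/kg/day. Immobility time was recorded with n = 10 per group, given as mean ± SEM and tested against vehicle (*P < 0.05, **P < 0.01).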

Mus musculus [15] = assay: Antidepressant activity in mouse assessed as decrease in immobility time at 20 mg/kg, po administrated for daily for 7 days measured 1 hr post last dose by tail suspension test relative to control; type: functional; set-up: scale not given: the % may be the effect or the level left; method in brief: as §3
Mus musculus [16] = assay: Antidepressant activity in mouse assessed as decrease in immobility time at […], po administrated for daily for 7 days measured 1 hr post last dose by tail suspension test relative to control; type: functional; set-up: scale not given: the % may be the effect or the level left

Sequence of Sodium-dependent serotonin transporter (Rattus norvegicus) (P31652 whole entry): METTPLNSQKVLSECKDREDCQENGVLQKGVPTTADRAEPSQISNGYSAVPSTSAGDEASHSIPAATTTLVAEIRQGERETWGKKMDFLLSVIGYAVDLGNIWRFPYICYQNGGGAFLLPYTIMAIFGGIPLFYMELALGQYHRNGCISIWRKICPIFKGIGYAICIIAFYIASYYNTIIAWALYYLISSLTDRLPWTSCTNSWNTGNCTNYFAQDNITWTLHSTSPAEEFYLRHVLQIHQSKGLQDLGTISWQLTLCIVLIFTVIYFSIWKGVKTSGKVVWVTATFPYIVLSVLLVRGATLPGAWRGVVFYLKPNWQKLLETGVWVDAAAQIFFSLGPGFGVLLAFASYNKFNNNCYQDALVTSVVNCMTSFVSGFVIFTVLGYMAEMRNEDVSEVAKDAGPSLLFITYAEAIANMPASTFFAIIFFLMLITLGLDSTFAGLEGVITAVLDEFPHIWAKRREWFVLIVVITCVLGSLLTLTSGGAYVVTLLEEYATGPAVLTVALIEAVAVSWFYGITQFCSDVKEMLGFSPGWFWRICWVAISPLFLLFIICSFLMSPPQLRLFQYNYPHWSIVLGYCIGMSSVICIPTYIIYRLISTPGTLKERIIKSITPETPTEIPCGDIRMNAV
T2 sequence (P34969 whole entry): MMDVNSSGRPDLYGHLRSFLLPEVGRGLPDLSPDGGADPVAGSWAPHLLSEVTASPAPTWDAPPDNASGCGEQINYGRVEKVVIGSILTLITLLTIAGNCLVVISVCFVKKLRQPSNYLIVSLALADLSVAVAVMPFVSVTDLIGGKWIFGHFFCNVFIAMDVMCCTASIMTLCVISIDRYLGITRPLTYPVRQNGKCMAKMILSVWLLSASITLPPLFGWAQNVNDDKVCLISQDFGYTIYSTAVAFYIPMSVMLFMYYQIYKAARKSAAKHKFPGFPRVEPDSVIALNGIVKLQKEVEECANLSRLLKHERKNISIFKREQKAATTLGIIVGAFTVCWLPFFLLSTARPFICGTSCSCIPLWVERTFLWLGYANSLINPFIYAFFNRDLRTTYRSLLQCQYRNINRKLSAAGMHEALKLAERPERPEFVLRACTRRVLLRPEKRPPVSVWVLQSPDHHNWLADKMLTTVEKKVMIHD
Sequence of Sodium-dependent serotonin transporter (P31652 whole entry): as the sequence (P31652 whole entry) above

| Structure (SMILES) | inhibition [1] | inhibition [2] | inhibition [3] | also measured |
| --- | --- | --- | --- | --- |
| Fc1ccc2[nH]cc(C3CCN(CCOc4ccc(F)c(-c5ccccc5)c4)CC3)c2c1 | 96.9% | 54.2% | 66.6% |  |
| Fc1ccc(OCCCN2CCC(c3c[nH]c4ccc(F)cc34)CC2)c(-c2ccccc2)c1 | 97.7% | 76.1% | 87% |  |
| Fc1cccc(-c2cc(F)ccc2OCCN2CCC(c3c[nH]c4ccc(F)cc34)CC2)c1 | 95.9% | 91% | 94.3% | Ki [4]: 17 nM; Ki [5]: 35 nM; IC50 [6]: 85 nM; half-life at 1 µM [7]: 22.9 min; microsomal CLint at 1 µM [8]: 60.4 µL/min/mg; half-life at 1 µM [9]: 61.4 min; microsomal CLint at 1 µM [10]: 22.6 µL/min/mg; Activity (Mus musculus [11]): 20%; Activity (Mus musculus [12]): 6%; Activity (Mus musculus [13]): 27%; Activity (Mus musculus [14]): 8%; Activity (Mus musculus [15]): 2%; Activity (Mus musculus [16]): 17% |
| Cc1ccc(Sc2ccccc2N2CCNCC2)c(C)c1 [VORTIOXETINE] |  | 92.5% | 101% | microsomal CLint at 1 µM [10]: 6.5 µL/min/mg; Activity (Mus musculus [13]): 52%; Activity (Mus musculus [16]): 48% |
| Fc1ccc(OCCN2CCC(Cc3c[nH]c4ccc(F)cc34)CC2)c(-c2ccccc2)c1 | 72.3% | 97.2% | 101% |  |
| Cc1ccc(-c2cc(F)ccc2OCCN2CCC(c3c[nH]c4ccc(F)cc34)CC2)cc1 | 94.5% | 86.2% | 38.9% |  |
| COc1ccc(-c2cc(F)ccc2OCCN2CCC(c3c[nH]c4ccc(F)cc34)CC2)cc1 | 98.7% | 95.9% | 12.3% |  |
| COc1ccc2c(c1)[C@]13CCCC[C@@H]1[C@H](C2)N(C)CC3 [DEXTROMETHORPHAN] |  |  |  | microsomal CLint at 1 µM [10]: 31 µL/min/mg |
| Fc1ccc(OCCN2CCC(c3c[nH]c4ccc(F)cc34)CC2)c(-c2ccc(Cl)cc2)c1 | 95% | 80.3% | 27.3% |  |
| Fc1ccc(OCCN2CCC(CCc3c[nH]c4ccc(F)cc34)CC2)c(-c2ccccc2)c1 | 54.3% | 94.3% | 99.8% |  |
| Fc1ccc(OCCN2CCC(c3c[nH]c4ccc(F)cc34)CC2)c(-c2ccccc2)c1 | 94.2% | 90.4% | 96.3% | Ki [4]: 12 nM; Ki [5]: 25 nM; IC50 [6]: 177 nM; half-life at 1 µM [7]: 34.5 min; microsomal CLint at 1 µM [8]: 40.2 µL/min/mg; half-life at 1 µM [9]: 61.5 min; microsomal CLint at 1 µM [10]: 22.5 µL/min/mg; Activity (Mus musculus [11]): 17%; Activity (Mus musculus [12]): 8%; Activity (Mus musculus [13]): 22%; Activity (Mus musculus [14]): 10%; Activity (Mus musculus [15]): 22%; Activity (Mus musculus [16]): 24% |
| Fc1ccc(-c2cc(F)ccc2OCCN2CCC(c3c[nH]c4ccc(F)cc34)CC2)cc1 | 97.4% | 86.5% | 90.6% |  |
| N#Cc1ccc(-c2cc(F)ccc2OCCN2CCC(c3c[nH]c4ccc(F)cc34)CC2)cc1 | 97.5% | 95.8% | 63% |  |
| Fc1ccc(OCCCN2CCC(Cc3c[nH]c4ccc(F)cc34)CC2)c(-c2ccccc2)c1 | 81.9% | 86.4% | 102% |  |
| Fc1ccc(OCCN2CCC(c3c[nH]c4ccc(F)cc34)CC2)c(-c2ccccc2F)c1 | 97.8% | 88.7% | 97.1% |  |
